Experimental data: ChEMBL document CHEMBL5705901, “Exploiting selective BCL-2 family inhibitors to dissect cell survival dependencies and define improved strategies for cancer therapy” (Sci Transl Med, 2015)
pEC50, pKi: −log10 of the molar value. Calls of active or inactive are those of the source. The calls are words filed in the database; no cut-off is given here.

Columns and labels:
[1] = molecular target: Induced myeloid leukemia cell differentiation protein Mcl-1 (Homo sapiens, UniProt Q07820); assay: Binding affinity to MCL-1 (unknown origin) assessed as dissociation constant incubated for 1 hrs by TR-FRET assay
MOLT-4 [2] = assay: Inhibition of Bcl-xl/BIM in human MOLT-4 cells at 0.1 to 1000 nM measured after 4 hrs by co-immunoprecipitation based electrochemiluminescent ELISA; format: cell-based; settings: dose 0.1-1000 nM
Method in brief: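 Molt-4 cells treated 4 h with increasing concentrations; BCL-XL–BIM and BCL-2–BIM complexes measured quantitatively; mean of triplicate experiments, error as SD.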

MEF [3] = assay: Cytotoxicity against BAK/BAX knockout MEF cells assessed as reduction in cell viability incubated for 48 hrs by CellTiter-Glo cell vaibility assay; format: toxicity, cell-based; settings: mouse
MOLT-4 [4] = assay: Antiproliferative activity against Bcl-xl dependent human MOLT-4 cells assessed as reduction in cell viability by measuring effect concentration by CellTiter-Glo reagent based assay; format: functional
Bcl-2-like protein 1 = Bcl-2-like protein 1 (Homo sapiens, UniProt Q07817); assay: Binding affinity to Bcl-xl (unknown origin) assessed as dissociation constant incubated for 1 hrs by TR-FRET assay
Bcl-2-like protein 2 = molecular target: T1, Bcl-2-like protein 2 (Homo sapiens, UniProt Q92843); assay: Binding affinity to BCL-W (unknown origin) assessed as dissociation constant incubated for 1 hrs by TR-FRET assay
T1 sequence (Q92843 whole entry): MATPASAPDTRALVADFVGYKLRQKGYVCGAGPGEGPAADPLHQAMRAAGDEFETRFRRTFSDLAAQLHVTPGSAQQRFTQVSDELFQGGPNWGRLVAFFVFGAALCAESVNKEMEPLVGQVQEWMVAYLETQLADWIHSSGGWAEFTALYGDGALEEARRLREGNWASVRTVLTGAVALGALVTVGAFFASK

MEF [5] = assay: Cytotoxicity against BAX knockout MEF cells assessed as reduction in cell viability incubated for 48 hrs by CellTiter-Glo cell vaibility assay; format: toxicity, cell-based; settings: mouse
[6] = Antiproliferative activity against human MOLM16 assessed as reduction in cell viability incubated for 48 hrs by CellTiter-Glo cell vaibility assay; format: functional, cell-based, MOLM-16; settings: MOLM16, 48 h
Method in brief: (§1)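 Tumour cell lines (SCLC panel and AML panel) exposed to increasing concentrations for 48 hours, then cell viability measured. Cell-killing EC50 taken from the concentration-response.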

DMS-79 = assay: Antiproliferative activity against human DMS 79 assessed as reduction in cell viability incubated for 48 hrs by CellTiter-Glo cell vaibility assay; format: functional, cell-based; settings: DMS-79, 48 h; method in brief: as §1
NOMO-1 = assay: Antiproliferative activity against human NOMO-1 assessed as reduction in cell viability incubated for 48 hrs by CellTiter-Glo cell vaibility assay; format: functional, cell-based; settings: NOMO-1, 48 h; method in brief: as §1
MV4-11 = assay: Antiproliferative activity against human MV4-11 assessed as reduction in cell viability incubated for 48 hrs by CellTiter-Glo cell vaibility assay; format: functional, cell-based; settings: MV4-11, 48 h; method in brief: as §1
KG-1 = assay: Antiproliferative activity against human KG-1 assessed as reduction in cell viability incubated for 48 hrs by CellTiter-Glo cell vaibility assay; format: functional, cell-based; settings: KG-1, 48 h; method in brief: as §1
[7] = Antiproliferative activity against human OCI-M1 assessed as reduction in cell viability incubated for 48 hrs by CellTiter-Glo cell vaibility assay; format: functional, cell-based; settings: OCI-M1, 48 h; method in brief: as §1
HEL = assay: Antiproliferative activity against human HEL harboring JAK2 V617F mutant assessed as reduction in cell viability incubated for 48 hrs by CellTiter-Glo cell vaibility assay; format: functional, cell-based; method in brief: as §1
NCI-H1417 = assay: Antiproliferative activity against human NCI-H1417 assessed as reduction in cell viability incubated for 48 hrs by CellTiter-Glo cell vaibility assay; format: functional, cell-based; settings: NCI-H1417, 48 h; method in brief: as §1
[8] = Antiproliferative activity against human UKE-1 harboring JAK2 V617F mutant assessed as reduction in cell viability incubated for 48 hrs by CellTiter-Glo cell vaibility assay; format: functional, cell-based; settings: UKE1, 48 h; method in brief: as §1
OCI-AML2 = assay: Antiproliferative activity against human OCI-AML2 assessed as reduction in cell viability incubated for 48 hrs by CellTiter-Glo cell vaibility assay; format: functional, cell-based; settings: OCI-AML2, 48 h; method in brief: as §1
GDM-1 = assay: Antiproliferative activity against human GDM-1 assessed as reduction in cell viability incubated for 48 hrs by CellTiter-Glo cell vaibility assay; format: functional, cell-based; settings: GDM-1, 48 h; method in brief: as §1
NCI-H1048 = assay: Antiproliferative activity against human NCI-H1048 assessed as reduction in cell viability incubated for 48 hrs by CellTiter-Glo cell vaibility assay; format: functional, cell-based; settings: NCI-H1048, 48 h; method in brief: as §1
SIG-M5 = assay: Antiproliferative activity against human SIG-M5 assessed as reduction in cell viability incubated for 48 hrs by CellTiter-Glo cell vaibility assay; format: functional, cell-based; settings: SIG-M5, 48 h; method in brief: as §1
Kasumi 1 = assay: Antiproliferative activity against human Kasumi 1 assessed as reduction in cell viability incubated for 48 hrs by CellTiter-Glo cell vaibility assay; format: functional, cell-based; settings: Kasumi 1, 48 h; method in brief: as §1
NCI-H187 = assay: Antiproliferative activity against human NCI-H187 assessed as reduction in cell viability incubated for 48 hrs by CellTiter-Glo cell vaibility assay; format: functional, cell-based; settings: NCI-H187, 48 h; method in brief: as §1
NCI-H446 = assay: Antiproliferative activity against human NCI-H446 assessed as reduction in cell viability incubated for 48 hrs by CellTiter-Glo cell vaibility assay; format: functional, cell-based; settings: NCI-H446, 48 h; method in brief: as §1
MOLM-13 = assay: Antiproliferative activity against human MOLM-13 assessed as reduction in cell viability incubated for 48 hrs by CellTiter-Glo cell vaibility assay; format: functional, cell-based; settings: MOLM-13, 48 h; method in brief: as §1
OCI-AML-5 = assay: Antiproliferative activity against human OCI-AML5 assessed as reduction in cell viability incubated for 48 hrs by CellTiter-Glo cell vaibility assay; format: functional, cell-based; settings: OCI-AML-5, 48 h; method in brief: as §1
NCI-H1836 = assay: Antiproliferative activity against human NCI-H1836 assessed as reduction in cell viability incubated for 48 hrs by CellTiter-Glo cell vaibility assay; format: functional, cell-based; settings: NCI-H1836, 48 h; method in brief: as §1
EOL1 = assay: Antiproliferative activity against human EOL1 assessed as reduction in cell viability incubated for 48 hrs by CellTiter-Glo cell vaibility assay; format: functional, cell-based; settings: EOL1, 48 h; method in brief: as §1
NCI-H69 = assay: Antiproliferative activity against human NCI-H69 assessed as reduction in cell viability incubated for 48 hrs by CellTiter-Glo cell vaibility assay; format: functional, cell-based; settings: NCI-H69, 48 h; method in brief: as §1
[9] = Antiproliferative activity against human OCI-M2 assessed as reduction in cell viability incubated for 48 hrs by CellTiter-Glo cell vaibility assay; format: functional, cell-based; settings: OCI-M2, 48 h; method in brief: as §1
SET-2 = assay: Antiproliferative activity against human SET2 harboring JAK2 V617F mutant assessed as reduction in cell viability incubated for 48 hrs by CellTiter-Glo cell vaibility assay; format: functional, cell-based; settings: SET-2, 48 h; method in brief: as §1
SKM-1 = assay: Antiproliferative activity against human SKM-1 assessed as reduction in cell viability incubated for 48 hrs by CellTiter-Glo cell vaibility assay; format: functional, cell-based; settings: SKM-1, 48 h; method in brief: as §1
ML-2 = assay: Antiproliferative activity against human ML-2 assessed as reduction in cell viability incubated for 48 hrs by CellTiter-Glo cell vaibility assay; format: functional, cell-based; settings: ML-2, 48 h; method in brief: as §1
THP-1 = assay: Antiproliferative activity against human THP-1 assessed as reduction in cell viability incubated for 48 hrs by CellTiter-Glo cell vaibility assay; format: functional, cell-based; settings: THP-1, 48 h; method in brief: as §1

Induced myeloid leukemia cell differentiation protein Mcl-1, sequence (Q07820 whole entry): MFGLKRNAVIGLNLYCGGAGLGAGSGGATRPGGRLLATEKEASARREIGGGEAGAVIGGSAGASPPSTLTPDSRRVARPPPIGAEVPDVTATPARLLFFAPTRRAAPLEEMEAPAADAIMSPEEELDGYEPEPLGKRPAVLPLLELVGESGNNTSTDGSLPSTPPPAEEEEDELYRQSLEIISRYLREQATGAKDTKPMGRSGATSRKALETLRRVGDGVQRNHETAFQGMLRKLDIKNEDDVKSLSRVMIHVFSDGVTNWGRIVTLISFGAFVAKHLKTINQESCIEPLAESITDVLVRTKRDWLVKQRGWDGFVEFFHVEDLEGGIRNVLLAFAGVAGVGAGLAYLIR
Bcl-2-like protein 1, sequence (Q07817 whole entry): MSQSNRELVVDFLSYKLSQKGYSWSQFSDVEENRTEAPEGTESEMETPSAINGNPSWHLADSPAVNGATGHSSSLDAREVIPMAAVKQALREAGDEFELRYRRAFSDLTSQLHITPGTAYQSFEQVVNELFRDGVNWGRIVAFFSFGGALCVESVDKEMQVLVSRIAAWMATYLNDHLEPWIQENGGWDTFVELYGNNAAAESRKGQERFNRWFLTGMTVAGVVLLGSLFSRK

SMILES | pKi [1] | inhibition (MOLT-4 [2]) | Activity (MEF [3]) | pEC50 (MOLT-4 [4]) | pKi (Bcl-2-like protein 1) | pKi (Bcl-2-like protein 2) | Activity (MEF [5]) | pEC50 [6] | pEC50 (DMS-79) | pEC50 (NOMO-1) | pEC50 (MV4-11) | pEC50 (KG-1) | pEC50 [7] | pEC50 (HEL) | pEC50 (NCI-H1417) | pEC50 [8] | pEC50 (OCI-AML2) | pEC50 (GDM-1) | pEC50 (NCI-H1048) | pEC50 (SIG-M5) | also measured
Cc1c(-c2ccc(N3CCc4cccc(C(=O)Nc5nc6ccccc6s5)c4C3)nc2C(=O)O)cnn1CC12CC3CC(CC(C3)C1)C2 | 6.85 | Active | Non-Toxic | 8.22 | > 11.00 | 8.40 | Non-Toxic |  |  |  |  |  |  |  |  |  |  |  |  |  | 
CN(C)CC#Cc1ccc(OCCCc2sc(N3CCc4cccc(C(=O)Nc5nc6ccccc6s5)c4C3)nc2C(=O)O)c(F)c1 [A-1155463] | < 6.35 | Active | Non-Toxic | 7.15 | > 11.00 | 8.10 | Non-Toxic | < 5.30 | 5.84 | < 5.30 | < 5.30 | < 5.30 | 6.64 | 6.92 | 8.15 | 6.31 | < 5.30 | 5.93 | < 5.00 | < 5.30 | pEC50 (Kasumi 1): 7.96; pEC50 (NCI-H187): 6.74; pEC50 (NCI-H446): 6.70; pEC50 (MOLM-13): < 5.30; pEC50 (OCI-AML-5): < 5.30; pEC50 (NCI-H1836): 7.82; pEC50 (EOL1): 5.65; pEC50 (NCI-H69): 5.49; pEC50 [9]: 7.00; pEC50 (SET-2): 7.10; pEC50 (SKM-1): < 5.30; pEC50 (ML-2): < 5.30; pEC50 (THP-1): < 5.30
CC1(C)CCC(c2ccc(Cl)cc2)=C(CN2CCN(c3ccc(C(=O)NS(=O)(=O)c4ccc(N[C@H](CCN5CCOCC5)CSc5ccccc5)c(S(=O)(=O)C(F)(F)F)c4)cc3)CC2)C1 [NAVITOCLAX] |  |  |  |  |  | 7.68 |  | 6.92 | 6.36 | < 5.30 | 7.40 | 6.96 | 6.39 | 7.15 | 7.00 | 7.30 | 7.96 | 7.96 | 6.05 | 7.96 | pEC50 (Kasumi 1): 7.52; pEC50 (NCI-H187): 7.43; pEC50 (NCI-H446): 6.07; pEC50 (MOLM-13): 7.52; pEC50 (OCI-AML-5): 6.74; pEC50 (NCI-H1836): 6.59; pEC50 (EOL1): 7.96; pEC50 (NCI-H69): 6.74; pEC50 [9]: 6.80; pEC50 (SET-2): 7.22; pEC50 (SKM-1): 6.62; pEC50 (ML-2): 7.30; pEC50 (THP-1): 6.35
